An excerpt weighted towards active compounds, which were near 3.5% of everything screened.
RGS4 act – RGS4 potentiation or activation. HEK293 M3R/inducible RGS4, carbachol calcium flux Fluo4; hits give low values. B-score at 10 µM. 310,000 tested, 0.92% active;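 active means B-score of the integrated calcium signal more than 4 SD below the library mean, with starting fluorescence not abnormally high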;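 further: negative B-score means reduced calcium response which marks RGS4 activation or potentiation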
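Assay system: Inducible-RGS4 HEK293 cells carrying M3 receptor | Schedule: Compound preincubation 20 min at room temperature before agonist | Signal: Kinetic calcium fluorescence imaging with Fluo4-AM dye, 2 µM | Read-out basis: B score from integrated fluorescence ratio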
MrgX1 antag – human MrgX1 receptor antagonism, primary screen; MRGX1-HEK293 calcium flux, Fluo-4, BAM8-22 antagonism; hits give low values; AID 588676; B-score at 10 µM; 310,000 tested, 1.3% active;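 active means calcium-response B-score plate-corrected more than 3 library SD below zero, starting fluorescence within 5 deviations, no agonist response on first addition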;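 further: peak minus trough fluorescence over baseline after final BAM8-22 challenge near maximal dose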
Target sequence (Q96LB2 whole entry, looked up): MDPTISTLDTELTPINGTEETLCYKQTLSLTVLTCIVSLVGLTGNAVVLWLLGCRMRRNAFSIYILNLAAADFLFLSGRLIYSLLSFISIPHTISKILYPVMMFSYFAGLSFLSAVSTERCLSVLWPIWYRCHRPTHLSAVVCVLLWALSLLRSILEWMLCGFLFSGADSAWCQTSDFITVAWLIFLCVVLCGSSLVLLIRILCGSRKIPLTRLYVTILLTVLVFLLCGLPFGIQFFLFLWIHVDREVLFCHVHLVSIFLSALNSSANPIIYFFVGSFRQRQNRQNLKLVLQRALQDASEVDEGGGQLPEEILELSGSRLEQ
MrgX1 allo act – human MrgX1 positive allosteric modulation, primary screen; AID 588675; B-score at 10 µM; Q96LB2; MrgX1-HEK293, Fluo-4 calcium flux, FDSS; hits give high values; 310,000 tested, 0.63% active;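 active means plate-corrected calcium response at least 3 library SD above typical, normal starting fluorescence, not activating the receptor alone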;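 further: compound read alongside a low EC10 to EC30 dose of BAM8-22 agonist; peak minus trough fluorescence over baseline measured at the second addition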
RGS4 inh – inhibitors of human RGS4; 310,000 tested, 0.45% active; AID 463165; B-score at 10 µM; HEK293 M3R/RGS4 inducible, Fluo-4 calcium flux; hits give high values; triggered by carbachol at its EC20;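 active means B-score, a plate-corrected calcium signal, over three deviations above library mean, with baseline fluorescence within five deviations of library mean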;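 further: RGS4 expression induced by doxycycline in cells with stable M3 receptor; B-score is computed from the integrated fluorescence ratio over baseline after carbachol; higher B-score means a larger calcium signal and so more RGS4 inhibition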
MrgX1 ag – activates human MrgX1 receptor signaling; Q96LB2; MrgX1-HEK293 cells, Fluo-4 calcium fluorescence, agonist mode; hits give high values; B-score at 10 µM; 310,000 tested, 0.44% active; AID 588627;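 active means calcium response B-score plate-corrected fluorescence ratio at least 3 library SD, with starting fluorescence B-score inside 5 SD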
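Material: HEK293 cells stably expressing human MrgX1 receptor | Quantity: 15,000 cells per well | Times: Cells plated overnight, dye loaded 0.5 h 37 °C, 0.5 h room temperature | Measured by: Kinetic Fluo-4 NW fluorescence of intracellular calcium | Control set: Positive and negative controls per plate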
Each line names hits and unclear results; the compound was inactive in the other large screens.

O=C(NCCc1ccccc1F)c1cccc2cccnc12	none
COc1ccccc1CNC(=O)c1cc(-c2ccccc2)n(Cc2cc(C)no2)n1	none (no result: RGS4 act, RGS4 inh)
O=C(NC(Nc1nc2ccc([N+](=O)[O-])cc2s1)(C(F)(F)F)C(F)(F)F)c1ccccc1Cl	MrgX1 antag -5.5
CCCCN(CC)CCCNC(=O)C1CCN(c2ncnc3c2sc2cccc(F)c23)CC1	RGS4 act -7.1
Cc1ccccc1Nc1c([N+](=O)[O-])cncc1[N+](=O)[O-]	none
COc1cc(/C=C/C(=O)c2ccc3c(c2)OCCO3)cc(Br)c1OCC(=O)N(C)C	MrgX1 antag -5.58
CCOC(=O)C1CCN(c2ncnc3c2cnn3-c2ccc(Cl)cc2)CC1	none
C=CCn1c(=O)c(C(=O)NCCNCC)c(O)c2ccccc21	none
CC1C(=NO)C(C)C(c2ccccc2)NC1c1ccccc1 (stereo not drawn)	none
Cc1cccc([C@@H]2[C@@H]3C(=O)N(Cc4ccccc4)C(=O)[C@@H]3[C@]3(Cc4ccc(Cl)cc4)C(=O)N(c4ccccc4)C(=O)N23)c1	MrgX1 antag -6.6
Cc1oc(-c2ccccc2Cl)nc1CN1CCCCC1c1cccnc1 (stereo not drawn)	MrgX1 ag 40.6
CC1=CN2C(=N)/C(=C/c3ccc(C)o3)C(=O)N=C2S1	MrgX1 allo act 15.3
Cc1nnc(SCC(=O)NC2CCCc3c2cnn3-c2ccccc2F)o1 (stereo not drawn)	none
COc1ccc(/C=C2\SC(=S)N(CC(=O)OCC(=O)Nc3cc(Cl)cc(Cl)c3)C2=O)cc1	none
O=C(NC(=S)NCc1ccccc1)c1cccs1	none
CC1(C)CC(c2nc(-c3ccc(Cl)cc3)cs2)CCS1 (stereo not drawn)	MrgX1 allo act 8.7
Cc1ccccc1S(=O)(=O)Oc1ccc2ccc(O)cc2c1	RGS4 act -8.9
O=C(OCC(=O)N1CCCC1)c1c2c(nc3ccccc13)CCCCC2	none
C=C(C)C(=O)Oc1ccc(N2C(=O)[C@@H]3C4C=CC(C4)[C@@H]3C2=O)cc1	none
Cc1ccccc1OCC(=O)NCCCNC(=O)c1ccccn1	none
CCN1C(=O)CC2(C[N+]3(C)CCC2CC3)C1=O (stereo not drawn)	RGS4 act -7.2
Nc1c(C(=O)O)ccc2c1C(=O)c1ccccc1C2=O	none
CCCOc1ccc(S(=O)(=O)n2cc(F)c(=O)[nH]c2=O)cc1	MrgX1 allo act 7.94
COC(=O)c1ccncc1C(=O)Nc1ccc(F)cc1	none
O=C(Nc1cccnc1)c1ccc2nc(-c3ccccc3)c(-c3ccccc3)nc2c1	RGS4 act -9.76
C[C@]12C=CC(=O)C=C1CC[C@@H]1C2=CC[C@]2(C)[C@@H](C(=O)CN3CCN(c4cc(N5CCCC5)nc(N5CCCC5)n4)CC3)CC[C@@H]12	MrgX1 ag 38
CCCCOC(=O)NS(=O)(=O)c1sc(CC(C)C)cc1-c1ccc(Cn2c(CC)nc3c(C)cc(C)nc32)cc1	none (no result: RGS4 act, RGS4 inh)
O=C(O)C1CCN(Cc2cccnc2)CC1	none
O=C1c2ccccc2NC(c2cccc(Cl)c2)N1N=C1CCCCCC1 (stereo not drawn)	MrgX1 allo act 8.6
O=S(=O)(Nc1c(S(=O)(=O)c2ccccc2)c2nc3ccccc3nc2n1C1CCCCC1)c1ccccc1	RGS4 act -10.2
O=C(COC(=O)CC(c1ccccc1)c1ccccc1)NCc1ccc(Cl)cc1	none
Cc1cccc(C(=O)NC(=S)NNC(=O)COc2c(C)cccc2C)c1	MrgX1 ag 27
COc1cc(O)c(C(CCN2CCOCC2)c2cc(OC)c(OC)c(OC)c2)c(OC)c1 (stereo not drawn)	none
CCn1c(C)nc2cc(C(=O)NNC(=S)NC(=O)c3ccccc3)ccc21	MrgX1 allo act 7.4
Cc1ccc(C(=O)NCCS(=O)(=O)N2CCN(c3ccccc3F)CC2)cc1[N+](=O)[O-]	none
COc1ccc(CCNC(=O)c2cc(C(=O)c3cc(C)ccc3O)cn(CCc3ccc(OC)cc3)c2=O)cc1	RGS4 act -8.7
NC(=S)N/N=C/c1c[nH]c2ccc(OCc3ccccc3)cc12	RGS4 act -7.1
O=c1[nH]c(/C=C/c2ccc3c(c2)OCO3)c([N+](=O)[O-])c(=O)[nH]1	none
Cc1c(C)n(Cc2ccc(F)cc2)c2ccc(C(=O)NCCCN3CCOCC3)cc12	none
Cc1nc2ccccc2c2oc(C(=O)N3CC(C)CC(C)C3)cc12 (stereo not drawn)	none
CC(C)CCNc1nc(N)c([N+](=O)[O-])c(N2CCCCCC2)n1	none
O=C(O)/C=C/c1cn(-c2ccccc2)nc1-c1ccc(-c2ccc([N+](=O)[O-])cc2)o1	MrgX1 antag -4.6
